Experimental data published in PubChem BioAssay.
Unmarked numbers belong to inactive results. Results filed as inconclusive are left out. Calls of active or inactive are those of the source.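 Rule for the calls, unless noted: active = inhibition over a set limit, the all-compound mean plus 3 SD, in both replicate runs; inconclusive = over that limit in just one replicate run; inactive = at or under that limit in both runs.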

What was measured:
[1] = OD615 S. cerevisiae growth inhibition, permissive medium, pilot counter-assay, permissive growth control for S. cerevisiae lifespan shortening project (AID 705;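 active = growth inhibition above 25% in both replicates, a cutoff set 3 SD above the mean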); details: OD615, 24 h, at 10 µM, stronger effect = higher value
Summary of the method: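 Material: engineered DeaD yeast; compound dosing: one dose 10 µM, DMSO 0.25% final; measure: yeast growth inhibition indicated by reduced 24 h OD615; detection: OD615 turbidity read; incubation: cells pre-grown 4 h, then 24 h compound exposure, 30 °C humidified; medium: permissive synthetic complete medium with raffinose and galactose carbon sources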

[2] = Restrictive medium S. cerevisiae growth inhibition, OD615, pilot screen of yeast lifespan reduction project, restrictive growth control (AID 706;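 active = growth inhibition above a set limit, 3 SD over mean compound inhibition, in both replicates, cut at about 43% in these data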;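 note: modified DeaD lifespan yeast strain shifted to restrictive glucose medium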); details: OD615, 48 h, at 10 µM, stronger effect = higher value
Summary of the method: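 material = engineered S. cerevisiae DeaD strain | medium = glucose-based CSMM-D restrictive medium | times = 4 h pre-incubation, 48 h exposure at 30 °C | technique = OD615 absorbance reading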

[3] = viability gain of MRP-1-high H69AR cells under doxorubicin, pilot screen, MRP-1 activator project, CellTiter-Glo, duplicate (AID 807;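 active = viability increase at or above a cutoff of the median across tested compounds plus 3 SD, cut at about 8.5% in these data, passing the limit was not always enough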;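 note: compound pretreatment 18-22 h then 72 h combined with doxorubicin; 0% = doxorubicin alone and 100% = vehicle without doxorubicin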); details: H69AR viability with doxorubicin, CellTiter-Glo luminescence; at 10 µM; stronger effect = higher value
[4] = growth suppression of PTEN-deleted HCT116, pilot screen, cell-based, HCT116 clonal line, CellTiter-Glo (AID 824;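 active = viability at or below 27.92% in each of two runs, the all-compound median minus 4 SD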;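 note: 0% = 20 µM Hyamine control and 100% = vehicle cell control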); details: 60 h, at 10 µM, stronger effect = lower value
[5] = inhibitors of the yeast RAM network, pilot screen, dse1pr::URA3 reporter, 5-FOA selection (AID 869);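 note: 0% = DMSO wells with no growth and 100% = 10 µM 1-NA-PP1 with full growth; RAM network block rescues cells from 5-FOA so hits raise OD615 growth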; details: S. cerevisiae dse1pr::URA3 5-FOA growth, OD615, 2 d; at 10 µM; stronger effect = higher value; strain carries analog-sensitive mutant Cbk1 kinase
[6] = RAM signaling pathway blockade in yeast – S. cerevisiae, Pdr1DBD-CYC8 efflux-inhibited sensitized strain, primary screen (AID 1298;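 active = RAM network inhibition above 8.4% in each of two replicates, 3 SD over the compound average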;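 note: 0% = DMSO untreated cells without growth and 100% = 10 µM 1-NA-PP1 full growth; higher means more yeast growth rescued from 5-FOA killing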); details: S. cerevisiae cbk1-as DSE1-URA3 strain, 5-FOA growth OD615, 2 d; at 50 µM; stronger effect = higher value

| SMILES | growth inhibition [1] [%] | growth inhibition [2] [%] | viability increase [3] [%] | viability [4] | inhibition [5] [%] | RAM network inhibition [6] [%] |
| --- | --- | --- | --- | --- | --- | --- |
| O=C(C1CC1)N1CCc2cc(Br)cc(S(=O)(=O)NCCN3CCOCC3)c21 | -5.94 | -6.43 | -2.94 | 94.7% | 1.69 | 2.57 |
| COc1cc(C2CC(=O)C=C(O)C2)cc(OC)c1OC (stereo not given) | -7.01 | -6.56 | 0.41 | 99% | 0.785 | 5.78 |
| Cc1cccc(NC(=O)CS(=O)(=O)c2cn(C)c3ccccc23)c1C | -8.09 | -5.75 | -3.27 | 96.5% | 1.46 | 3.02 |
| CCc1cccc(C)c1NC(=O)CCCC(=O)O | -0.24 | -1.56 | -1.29 | 102% | 0.44 | -0.21 |
| CS(=O)(=O)N(CC(=O)N1CCN(c2ccccc2F)CC1)c1cc(C(F)(F)F)ccc1Cl | 1.93 | 0.015 | 0.43 | 88.3% | -0.485 | 0.87 |
| Cc1ccc(C(C)NC(=O)c2ccco2)cc1C (stereo not given) | -7.97 | -4.3 | -3.06 | 98.8% | 0.75 | -1.23 |
| CCn1cc(C(=O)NCCCN2CC(C)CC(C)C2)c2cc(OC)c(OC)cc2c1=O (stereo not given) | -15.8 | -7.97 | -2.98 | 97.5% | 1.03 | 3.13 |
| CS(=O)(=O)N(CC(=O)N1CCCCCC1)c1cccc(Br)c1 | -9.19 | -11.5 | -2.75 | 94.5% | 1.21 | 1.44 |
| CCN(Cc1ccccc1)S(=O)(=O)c1ccc(C(=O)Nc2nnc(C3CC3)o2)cc1 | -5.06 | -18.6 | -4.27 | 22.8% (active) | 2.35 | 5.05 |
| CCc1nnc2n1N=C(c1ccc(-c3cc(Cl)ccc3Cl)o1)CS2 | 9.53 | 26.5 | -7.22 | 22.4% (active) | 2.5 | 5.16 |
| CCNc1nc2c(c(=O)n(C)c(=O)n2C)n1Cc1ccc(Cl)cc1 | -6.92 | -2.02 | -2.02 | 58.3% | -0.48 | 1.98 |
| O=C(O)CCC(=O)CCC(=O)c1ccc(Cl)cc1 | 8.94 | -2.93 | -1.69 | 94.3% | -0.55 | 5.32 |
| Cc1ccc(OCC(O)CN2CCN(c3ccccc3)CC2)cc1 (stereo not given) | -3.02 | -2.13 | -0.7 | 99.9% | 1.23 | 7.87 |
| COc1cc(/C=N/n2cnnc2)ccc1OC(=O)c1cccnc1 | -8.46 | -8.55 | -2.5 | 97.8% | 0.985 | 0.57 |
| CCOc1ccccc1NC(=O)CSc1ccccc1 | -17.2 | -2.58 | -2.94 | 85.8% | 0.255 | 2.06 |
| CCCOc1nc2c(c(=O)n(C)c(=O)n2C)n1Cc1cccc2ccccc12 | -12.5 | -0.875 | -4.04 | 57.7% | 0.84 | 1.64 |
| O=c1[nH]c(SCc2ccccc2Cl)nc2c1CCC2 | -4.46 | -1.71 | -2.17 | 96.9% | 1.91 | 1.7 |
| O=C1CC(c2ccccc2)c2cc(O)ccc2O1 (stereo not given) | -23.7 | -23 | 3.84 | 69.2% | 1.45 | 2.58 |
| COc1ccc(C2=[N+]([O-])C(C)(C)N(O)C2(C)C)cc1 | -8.58 | 12.9 | -1.34 | 100% | 1.38 | 0.67 |
| O=C(CN(C1CCCCC1)S(=O)(=O)c1ccccc1)N1CCCC1 | -9.43 | -3.8 | -2.08 | 100% | 0.885 | 2.77 |

| SMILES | growth inhibition [1] [%] | growth inhibition [2] [%] | viability increase [3] [%] | viability [4] | inhibition [5] [%] | RAM network inhibition [6] [%] |
| --- | --- | --- | --- | --- | --- | --- |
| Cc1c(C(=O)NCc2ccccn2)oc2ccc(S(=O)(=O)N3CCOCC3)cc12 | -0.375 | -7.32 | -3.28 | 94.4% | 1.13 | 0.56 |
| Cc1nnc(NC(=O)CSc2nccn2-c2cccc(C)c2C)s1 | -7.29 | 11.5 | -5.19 | 30.1% | 0.035 | 4.71 |
| Cc1cc2ccccc2c(=O)n1CC(=O)NCC(=O)N(C)Cc1ccccc1 | -10.2 | -4.71 | -0.97 | 98.6% | 0.475 | 5.32 |
| CCN(CC)c1ccc(CNC23CN4CN(CN(C4)C2)C3)cc1 | -8.69 | 2.79 | -2.2 | 94.1% | 1.72 | 2.4 |
| CCS(=O)(=O)N1CCN(C(=O)c2cccs2)CC1 | -9.68 | -12.3 | -1.23 | 100% | 3.8 | -0.05 |
| O=C(Nc1cccc(F)c1)Nc1ccccn1 | -10.9 | -7.43 | -3.54 | 88.1% | 0.385 | -0.16 |
| CCOC(=O)c1ccc(NC(=O)N(CC)CC)cc1 | -7.39 | -1.5 | -0.97 | 97.4% | 0.865 | 2.51 |
| COc1ccc(C)cc1NC(=O)CN(c1ccccc1)S(C)(=O)=O | -7.61 | -4.67 | -1.58 | 96% | 0.74 | 5.82 |
| COC(=O)c1c(NC(=O)Cc2cccs2)sc(C)c1C | 2.9 | 6.72 | -4.9 | 87% | 1.54 | 9.13 |
| COC(=O)C(CC(C)C)Oc1ccc2c(C)cc(=O)oc2c1 (stereo not given) | -10.5 | 5.8 | -2.47 | 92.6% | 1.14 | 1.38 |
| CCCCS(=O)CC(CS(=O)CCCC)OC(=O)c1ccc(C)cc1 (stereo not given) | -10.6 | -7.7 | -1.14 | 96.3% | 1.73 | 0.87 |
| O=C(NCc1ccco1)c1ccc(CN2CCOCC2)cc1 | -5.32 | 1.69 | -3.13 | 105% | 2.41 | 2.2 |
| Cc1ccc(S(=O)(=O)c2cccc(S(=O)(=O)N3CCCC3)c2)cc1S(=O)(=O)N1CCCC1 | -2.43 | -5.35 | -3.64 | 44.4% | 1.4 | 2.38 |
| C#CCN1C(=O)C(O)(CC(=O)c2ccc(OC)c(OC)c2)c2ccccc21 (stereo not given) | 2.17 | 0.69 | -5.17 | 48% | 1.62 | 1.98 |
| CCn1cc(S(=O)(=O)CC(=O)NC2CCCCC2)c2ccccc21 | -9.89 | -0.52 | -1.1 | 97.4% | 1.71 | 2.87 |
| O=C(NCc1cccnc1)NC1(C(F)(F)F)Oc2ccccc2O1 | 4.4 | 5.9 | -5.46 | 67.2% | 0.81 | 3.16 |
| Cn1c(=O)oc2cc(S(=O)(=O)N3CCCC(C(=O)NCc4ccc5c(c4)OCO5)C3)ccc21 (stereo not given) | -7.5 | 6.97 | -7.5 | 36.4% | 3.25 | 8.39 |
| COc1ccc(OC)c(N(CC(=O)Nc2ccc3c(c2)OCO3)S(=O)(=O)c2ccccc2)c1 | -11.4 | -2.2 | -2.35 | 67.9% | 3.23 | 9.99 |
| COc1ccc(OC)c(S(=O)(=O)N2CCCCC2C(=O)N2CCN(c3ccccn3)CC2)c1 (stereo not given) | 1.82 | -0.22 | -4.71 | 91.8% | 1.77 | 7.83 |
| Cc1c(C(=O)NCc2ccccc2)oc2ccc(S(=O)(=O)N3CCC4(CC3)OCCO4)cc12 | 5.31 | 2.71 | -4.5 | 66.5% | 3.6 | 2.96 |
